# Variants at the floor of the assay were thinned out.
# B1: tRNA (parent)
# chain: GUUCCGUUGGCGUAAUGGUAACGCGUCUCCCUCCUAAGGAGAAGACUGCGGGUUCGAGUCCCGUACGGAACG
# Variants of: B1
# Test: yeast fitness relative to wild type (ratio to wild type); higher = fitter; tRNA-Arg(CCU), competitive growth, 37 C, YPD
# Procedure, shortened: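 Amplicons of the tRNA-Arg(CCU) gene were sequenced, 100-nucleotide paired-end, from the start population and from each end population of a pooled yeast competition. The competition, in six parallel replicates, lasted 24 hours in YPD at 37°C. Fitness relative to wild type was calculated from changes in genotype frequencies. Genotypes had to have ≥ 100 starting reads, and estimates < 0.5 were set to 0.5.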
row,Variant,yeast fitness
1,GUUCCGCUGGCGUAAUGGUAACGCGUCUCCCUCCUAAGGAGAAGACUCCGGGUUCGAGUCCCGUACGGAACG [U7C G48C],0.828
2,GUUCCGCUGGCGUAAUGGUAACGCGUCUCCCUCCUAAGGAGAAGACUACGGGUUCGAGUCCCGUACGGAACG [U7C G48A],0.884
3,GUUCCGCUGGUGUAAUGGUAACGCGUCUCCCUCCUACGGAGAAGACUGCGGGUUCGAGUCCCGUACGGAACG [U7C C11U A37C],≤ 0.5
4,GUUCCGCUGGCGUAAUGGUAACGCGUCUACCUCCUAAGGAGAAGACUGCGGGUUCGAGUCCCGUGCGGAACG [U7C C29A A65G],≤ 0.5
5,GUUCCGCUGGCGUAAUGGUAACGCGUUUCCCUCCUAAGGAGAAGACUGCGGGUUCGAGUCCCGUACGGAACG [U7C C27U],0.875
6,GUUCCGCUGGCGUAAUGGUAAAGCGUCUCCCUCCUAAGGAGAAGCUUGCGGGUUCGAGUCCCGUACGGAACG [U7C C22A A45C C46U],≤ 0.5
7,GUUCCGCUGGCGUAAUGGUAACGCGUCUCCCUCCUAAGGAGAAGAUUGCGGGUUCGAGUCACGUACAGAACG [U7C C46U C61A G67A],0.561
8,GUUCCGCUGGCGUAAUGGUAACGCGUCUCCCUCCUAAGGGGGAGACUACGGGUUCCAGUCCCGUACGGAACG [U7C A40G A42G G48A G56C],≤ 0.5
9,GUUCCGCUGGCGUAAUGGUAACGCGUCUCCCUCCUAAGGAGAAGACUGCGGGUUCGAGUCCCCUACGGAACG [U7C G63C],0.611
10,GUUCCGCUAGCGCAAUGGUAUCGCGUCUCCCUCCUAAGGAGAAGACUGCGGGUUCAAGUCCCGUACGGAACG [U7C G9A U13C A21U G56A],≤ 0.5
11,GUUCCGCUGGCGUAAUGGUAAGGACUCUCCCUCCUAAGGAGAAGACUGCGGGUUCGAGUCCCGUAGGGAACG [U7C C22G C24A G25C C66G],≤ 0.5
12,GUUCCGCUGGCGUAAUGGUAACGCGUCUCCCUCCUAAGGAGUAGACUGCGGGUUCGAGUCCCGUACGGAUCG [U7C A42U A70U],0.584
13,GUUCCGCUGGAGUAAUGGUAACGCGUCUCCCUCCUAAGGAGAAGACUGCGGGUUCGAGUCCCGUACGGAACG [U7C C11A],0.556
14,GUUCCGCUGGCGCAAUGGUAACGCGUCUCCGUCUUAAGGAGAAGACUGCGGGUUUGAAUCUCGUACGGAACG [U7C U13C C31G C34U C55U G58A C61U],≤ 0.5
15,GUUCCGCAGGCGUAAUGGUAACGCGUCUCCCUCCUAAGGAGAAGACUGCGGGUUCGAGUCCUGUACGGAACG [U7C U8A C62U],≤ 0.5
16,GUUCCGCUGGCGUAAUAGUAACGCGUCUCCCUCCUAAGGAGAAGACUGCGGGUUCGAGUCCUGUACGGAACG [U7C G17A C62U],≤ 0.5
17,GUUCCGCUGGCGUAAUGGUAACGCGUCUCCCUCCUACGGAGAAGACUGCGGGUUCGAGUGCCAUUCGGACCG [U7C A37C C60G G63A A65U A70C],≤ 0.5
18,GUUCCGCUGGCGUAAUGGUAACGCGUCUCCCUUCUAAGGAGAAGACUGCGGGUUCGAGUCCCGUACAGAACG [U7C C33U G67A],≤ 0.5
19,GUUCCGCUGGCGUAAUGGUAACGCGUCUCCCUCCCAAGGAGAAGACUGCGGGUUCGAGUCCCGUACGGAACG [U7C U35C],0.86

row,Variant,yeast fitness
1,GUUCCGCUGGAGUAAUGGUAACGCGUCUCGCUCCUAAGGAGAAGACUGCGGGUUCGAGUCCCGUAUGGUACG [U7C C11A C30G C66U A69U],≤ 0.5
2,GUUCCGCUCGCGUAAUGGUAACACGUCUCCCUCCUCAGGAGAAGACUGCGGGUUCGAGUCCCGUAAGGAACG [U7C G9C G23A A36C C66A],0.544
3,GUUCCGCUGGCGUAAUGGUAACGCGUCUCCCUCCUAAGGAGAAGACUGCGGGUUCGAGUCCCGUACUGAUCG [U7C G67U A70U],0.544
4,GUUCCGCUGGCGUAAUGGUAACGCGUCUCCCUCCUAAGGAACAGACUGCCGGUUCGAGUCCCGUACCGAACG [U7C G41A A42C G50C G67C],≤ 0.5
5,GUUCCGCUGGCGUAAUGGUAACGCGUCUCCCUCCUAAGGAACAGACUGCCGGUUCGAGUCCCGUACGGAACG [U7C G41A A42C G50C],0.592
6,GUUCCGCUGGCGUAAUGGUAACGCGUCUCCCGCCUAAGGAGAAGACUGCGGGUUCGAGUCCCGUACGCAACG [U7C U32G G68C],≤ 0.5
7,GUUCCGCUGGCGUAAUGGUAACGCGUCUCCCUACUAAGGUGAAGACUGCGGGUUCGCGUCCCGUACGGAACG [U7C C33A A40U A57C],0.662
8,GUUCCGCUGGCGUAAUGGUAACGCGUCUCCCUGCUAAGGGGAAGACUGCGGGUUCGAGUCCCGUACGGAACG [U7C C33G A40G],≤ 0.5
9,GUUCCGCAGGCGUAAUGGUGACGGGUCUCCCUCCUAAGGAGAAGACUGCGGGUUCGAGUCCCGCACGGAACG [U7C U8A A20G C24G U64C],≤ 0.5
10,GUUCCGCUAGCGUAAUGGUAACGCGUCUCCGUCCUAAGGAGAAGACUGCGGGUUCGAGUCCCGUACGGAACG [U7C G9A C31G],0.77
11,GUUCCGCUGGCGUAAUGGUAACGCGUCUCCUUCCUAAGGAGAAGACUGCGGGUUCGUGUCCCGUACGGCACG [U7C C31U A57U A69C],≤ 0.5
12,GUUCCGCUGGCGUAAUGGUAACGCGUCUUCCUCCUAAGGAGAAGACUGCGGGUUCGAGUCCCGUACGGAACG [U7C C29U],0.754
13,GUUCCGCUGGCGUAAUGGUAACGCGUCUGCCUCCUAAGGAGAAGACUGCGGGUUCGAGUCCCGUACGGAACG [U7C C29G],0.677
14,GUUCCGCUGGCGUAAUGGUAACGCGUCUCCCUCCUAAGGAGAAGACUGCGGGUUCGAGUCCGGUACGGAACG [U7C C62G],0.61
15,GUUCCGCUGGCGUAAUGGUAACGCGUCUCCCUCCUAAGGAGAAGACUGCGGGUUCGAGUCCUGUACGGAACG [U7C C62U],0.802
16,GUUCCGCUGGGGUAAUGGUAACGCGUCUCCCGCCUAAGGAGAAGACUGCGGGUUCGAGUCCCGUACGGAACG [U7C C11G U32G],≤ 0.5
17,GUUCCGCUGGCGUAAUGGUAACGCGUCUCCGUACUAAGGAGAAGACUGCGGGUUCGAGUCCCGUAAGGAACG [U7C C31G C33A C66A],≤ 0.5
18,GUUCCGCUGGCGUAAUGGUAACGCGUCUCCCUGCUAAGGAGAAGACUGCGGGUUCGAGUCCCGUACGGAACG [U7C C33G],0.58
19,GUUCCGCUGGAGUAAUGGUAACGCGUGUCCCUCCUAAGGAGAAGACUGCGGGUUCGGGUCCCGUACGGAACG [U7C C11A C27G A57G],≤ 0.5

# — the RNAGym collection of RNA variant scans (doi:10.1126/science.aae0568)
